Assay results reported in ChEMBL document CHEMBL3351752, “Discovery and in vivo evaluation of alcohol-containing benzothiazoles as potent dual-targeting bacterial DNA supercoiling inhibitors” (Bioorg Med Chem Lett, 2014).
Values after ≈ are worked out from the molar mass of the structure shown. Active and inactive are the calls of the source. The calls are words filed in the database; no cut-off is given here.

Experiments:
Staphylococcus aureus [1] = assay: Antimicrobial activity against methicillin-sensitive Staphylococcus aureus infected in neutropenic mouse assessed as log reduction in colony forming units at 30 mg/kg, iv administered as single dose measured 24 hrs post infection relative to control; format: functional, organism-based; set-up: dose 30 mg/kg
How it was run: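 Thigh infection in neutropenic female CD-1 mice (18–22 g), made neutropenic with ip cyclophosphamide (150 mg/kg day −4, 100 mg/kg day −1). Thighs inoculated with about 2 × 10^5 CFU of MSSA S. aureus ATCC 19636 from fresh overnight culture. Single iv dose at 30 mg/kg. Thighs harvested at 24 h, homogenized in saline on ice, serial dilutions plated on charcoal plates, colonies counted; log CFU reduction taken versus matched controls.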

Staphylococcus aureus [2] = assay: Antimicrobial activity against Staphylococcus aureus ATCC 19636 infected in neutropenic mouse assessed as reduction in colony forming units at 25 mg/kg, iv administered as single dose measured 24 hrs post infection relative to control; format: functional, organism-based; set-up: dose 25 mg/kg
Staphylococcus aureus [3] = assay: Antibacterial activity against Staphylococcus aureus ATCC 29213 assessed as growth inhibition; format: functional
Staphylococcus aureus [4] = assay: Antimicrobial activity against methicillin-sensitive Staphylococcus aureus infected in neutropenic mouse assessed as reduction in colony forming units administered iv at 2, 4 and 6 hrs post-inoculation measured 24 hrs post infection relative to control; format: functional, organism-based
Staphylococcus aureus [5] = assay: Antimicrobial activity against methicillin-sensitive Staphylococcus aureus infected in neutropenic mouse assessed as log reduction in colony forming units at 100 mg/kg, iv administered at 2, 4 and 6 hrs post-inoculation measured 24 hrs post infection relative to control; format: functional
Staphylococcus aureus [6] = assay: Antimicrobial activity against methicillin-sensitive Staphylococcus aureus infected in neutropenic mouse assessed as log reduction in colony forming units at 30 mg/kg, iv administered at 2, 4 and 6 hrs post-inoculation measured 24 hrs post infection relative to control; format: functional
Staphylococcus aureus [7] = assay: Ratio of MIC for Staphylococcus aureus ATCC 29213 assessed as growth inhibition in presence of 50% horse serum to MIC for Staphylococcus aureus ATCC 29213 assessed as growth inhibition; format: functional
Staphylococcus aureus [8] = assay: Antimicrobial activity against Staphylococcus aureus ATCC 19636 infected in neutropenic mouse assessed as reduction in colony forming units at 100 mg/kg, po administered as single dose measured 24 hrs post infection relative to control; format: functional, organism-based; set-up: dose 100 mg/kg
Haemophilus influenzae = assay: Antibacterial activity against Haemophilus influenzae 49247 assessed as growth inhibition; format: functional
[9] = Fraction unbound in mouse plasma by ultracentrifugation; format: ADME, cell-free
How it was run: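 Compound at 10 µM (1% DMSO) was equilibrated in neat plasma at 37 °C for 60 min. Duplicate aliquots were ultracentrifuged at 250,000g for 4.2 h at 37 °C. Free compound in the plasma-water supernatant was compared with uncentrifuged samples incubated alike. Uncentrifuged samples kept at 20 °C checked degradation, and diltiazem served as stability control. Analysis was by LCMS.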

Streptococcus pyogenes [10] = assay: Antibacterial activity against Streptococcus pyogenes 51339 assessed as growth inhibition; format: functional
Staphylococcus aureus [11] = assay: Inhibition of Staphylococcus aureus DNA gyrase ATPase subunit GyrA2/GyrB2 after 60 mins by malachite green staining assay
Staphylococcus aureus [12] = assay: Antimicrobial activity against Staphylococcus aureus ATCC 19636 infected in neutropenic mouse assessed as reduction in colony forming units at 30 mg/kg, iv administered as single dose measured 24 hrs post infection relative to control; format: functional, organism-based; set-up: dose 30 mg/kg
Staphylococcus aureus [13] = assay: Antibacterial activity against Staphylococcus aureus ATCC 29213 assessed as growth inhibition in presence of 50% horse serum; format: functional
Staphylococcus aureus [14] = assay: Antimicrobial activity against Staphylococcus aureus harboring GyrB T173N mutant assessed as growth inhibition; format: functional
Streptococcus pyogenes [15] = assay: Antimicrobial activity against Streptococcus pyogenes harboring ParE A53S mutant assessed as growth inhibition; format: functional

Compound	MIC (Staphylococcus aureus [3]) [µg/mL]	Activity (Staphylococcus aureus [4])	FC (Staphylococcus aureus [5])	FC (Staphylococcus aureus [6])	Ratio (Staphylococcus aureus [7])	MIC (Haemophilus influenzae) [µg/mL]	MIC (Streptococcus pyogenes [10]) [µg/mL]	Activity (Staphylococcus aureus [12])	MIC (Staphylococcus aureus [13]) [µg/mL]	MIC (Staphylococcus aureus [14]) [µg/mL]	MIC (Streptococcus pyogenes [15]) [µg/mL]	also measured
CN[C@H](CC(C)C)C(=O)N[C@H]1C(=O)N[C@@H](CC(N)=O)C(=O)N[C@H]2C(=O)N[C@H]3C(=O)N[C@H](C(=O)N[C@H](C(=O)O)c4cc(O)cc(O)c4-c4cc3ccc4O)[C@H](O)c3ccc(c(Cl)c3)Oc3cc2cc(c3O[C@@H]2O[C@H](CO)[C@@H](O)[C@H](O)[C@H]2O[C@H]2C[C@](C)(N)[C@H](O)[C@H](C)O2)Oc2ccc(cc2Cl)[C@H]1O												Activity (Staphylococcus aureus [1]): Active
CC(=O)NC[C@H]1CN(c2ccc(N3CCOCC3)c(F)c2)C(=O)O1												Activity (Staphylococcus aureus [2]): Active
CCNC(=O)Nc1nc2cc(-c3cnc(N4CCC(CC)(C(=O)O)CC4)nc3)cc(/C=N/OC)c2s1	0.12 (≈ 0.235 µM)	Dose-dependent effect	4	<3								
CCNC(=O)Nc1nc2cc(-c3cnc(C(C)(C)O)nc3)cc(-c3ccccn3)c2s1	0.06 (≈ 0.138 µM)				4	1 (≈ 2.3 µM)	0.12 (≈ 0.276 µM)	Active	0.25	0.25 (≈ 0.575 µM)	1 (≈ 2.3 µM)	Activity (Staphylococcus aureus [8]): Active; fraction unbound [9]: 0.051; inhibitory concentration (Staphylococcus aureus [11]): 0.006 µg/mL
CO[C@@H]1[C@@H](OC(N)=O)[C@@H](O)[C@H](Oc2ccc3c(O)c(NC(=O)c4ccc(O)c(CC=C(C)C)c4)c(=O)oc3c2C)OC1(C)C								Active				
CCNC(=O)Nc1nc2cc(-c3cnc(N4CCC(CC)(C(=O)O)CC4)nc3)cc(-c3ccccn3)c2s1	0.06 (≈ 0.113 µM)	Dose-dependent effect	4	<3	64	4 (≈ 7.52 µM)	0.06 (≈ 0.113 µM)		4	0.25 (≈ 0.47 µM)	0.5 (≈ 0.94 µM)	
